procasp3 activ: activators of human procaspase-3 D3A mutant, primary screen, biochemical, absorbance, PC-3 D3A mutant, single concentration. recombinant procaspase-3 D3A, Ac-DEVD-pNA absorbance 405 nm. AID 463141, 2010. activation, % at 8.5 µM. hit rate 0.11% among 330,000. Caspase-3 (Homo sapiens), P42574;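 active = activation above the mean of all tested compounds plus 3 SD, cut at about 21% in these data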
Target sequence (P42574 whole entry D9A/D28A/D175A): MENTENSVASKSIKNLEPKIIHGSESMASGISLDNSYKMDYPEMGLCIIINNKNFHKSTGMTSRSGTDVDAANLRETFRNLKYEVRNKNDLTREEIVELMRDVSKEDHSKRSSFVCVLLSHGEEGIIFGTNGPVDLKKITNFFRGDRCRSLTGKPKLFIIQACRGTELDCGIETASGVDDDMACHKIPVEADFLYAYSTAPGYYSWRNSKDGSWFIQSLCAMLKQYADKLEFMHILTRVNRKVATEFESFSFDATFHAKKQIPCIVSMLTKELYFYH
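Technique: 405 nm absorbance of p-nitroaniline, reads at 0 and 120 min; Test system: Procaspase-3 D3A mutant; Incubation: 1 h enzyme-compound preincubation, then 2 h substrate reaction, 25 °C; Repeats: singlicate, each compound tested once; Benchmarks: low control DMSO wells, high control DMSO plus 5 µM PC-3 D3A.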
procasp7 counter: procaspase-7 activators, primary screen, counter-screen for procaspase-3 activator project, biochemical, absorbance, HTS, human. activation, % at 8.5 µM. hit rate 0.093% among 330,000. recombinant procaspase-7, Ac-DEVD-pNA absorbance 405 nm; D23A/D198A/D206A triple mutant, cannot self-cleave; scale: DMSO 0, 5 µM enzyme 100. AID 463210, 2010;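 active = percent activation above the screen-wide mean plus 3 SD, cut at about 25% in these data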
Target sequence (P55210 whole entry D23A/D198A/D206A): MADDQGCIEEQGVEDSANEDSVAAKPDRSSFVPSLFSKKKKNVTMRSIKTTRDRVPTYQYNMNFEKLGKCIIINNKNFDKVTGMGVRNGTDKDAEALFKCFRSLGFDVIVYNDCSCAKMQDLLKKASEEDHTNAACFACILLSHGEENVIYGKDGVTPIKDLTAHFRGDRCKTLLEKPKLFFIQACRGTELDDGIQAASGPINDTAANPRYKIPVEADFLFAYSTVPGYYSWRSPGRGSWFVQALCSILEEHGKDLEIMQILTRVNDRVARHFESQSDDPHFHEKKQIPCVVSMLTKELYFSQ
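signal = Epi-absorbance of released pNA at 405 nm, two timepoints | assay system = Uncleavable procaspase-7 mutant enzyme | reagent = Ac-DEVD-pNA substrate, 400 µM as added | times = 1 h enzyme–compound preincubation and 2 h substrate reaction, both 25 °C | benchmarks = low DMSO alone, high DMSO plus 5 µM PC-7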
Neddylation inh: inhibitors of cullin neddylation, primary screen, biochemical, TR-FRET, uHTS, NAE and Ubc12. NEDD8-conjugating enzyme Ubc12 (Homo sapiens) + NEDD8-activating enzyme E1 regulatory …. AID 651699, 2012. inhibition, % at 25 µM. hit rate 0.58% among 360,000; in the data active = inhibition above about 36%
HIF activator: HIF pathway transcriptional activators, primary screen, cell-based, U2OS HRE-luciferase, luminescence | hit rate 0.32% among 300,000 | U2OS HRE-luciferase reporter; normalized: DMSO 0%, desferrioxamine 100% | AID 1910, 2009 | activation, % at 7.5 µM (by protocol);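 active = mean activation of at least 10% of the iron chelator positive control signal, with at least half of replicates also reaching 10%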
Calb FLC: C. albicans growth inhibition with fluconazole, primary screen, CaCi-2 strain, Alamar Blue fluorescence; C. albicans CaCi-2 + fluconazole, 48 h; growth inhibition, % (concentration not given with the values); hit rate 0.57% among 300,000;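 active = growth inhibition above about 58% in most replicates, limit read from the data, passing the limit was not always enough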;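 also: all wells also contain fluconazole at 8 µg/ml as a sub-toxic cotreatment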
GAA850 FXN act: FXN promoter activators, primary screen, cell-based, luciferase luminescence, HEK293 lucGAA850. HEK293 lucGAA850 FXN promoter luciferase reporter, 24 h; percent of 10 µM SAHA response. activation, % at 6 µM. hit rate 0.56% among 360,000. AID 540364, 2011;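 active = activation above the average of all compounds screened plus 3 SD, cutoff fixed separately per campaign, cut at about 7.5% in these data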
GAA30 counter: GAA30 FXN promoter activators, confirmation, counter-screen for GAA850 frataxin promoter activator project, cell-based, luminescence, HEK293, lucGAA30, triplicate | HEK293 lucGAA30 FXN promoter luciferase, 24 h; DMSO = 0%, 5 µM ipriflavone = 100% | AID 588350, 2011 | shares compounds with GAA850 FXN act | activation, % at 6 µM | hit rate 66% among 1,900;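 active = mean activation above the mean of solvent-only control wells plus 3 SD, cut at about 22% in these data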;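 also: counterscreen of GAA850 promoter hits where activity marks nonselective or luminescence artifacts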
FXN GAA850 conf: FXN GAA850 promoter activators in reporter cells, confirmation, cell-based, luminescence, HEK293 lucGAA850, triplicate; hit rate 86% among 1,900; activation, % at 6 µM; shares compounds with GAA850 FXN act; HEK293 lucGAA850 FXN promoter luciferase reporter, 24 h; 100% = activation by SAHA;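 active = mean activation above a set limit taken from the primary screen, cut at about 8% in these data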
Numbers stand for hits; n = inactive; u = inconclusive; x = not tested or not shown. This is a sample that favours compounds with a hit; in the whole collection about 1.9% have one here.

SMILES	procasp3 activ	procasp7 counter	Neddylation inh	HIF activator	Calb FLC	GAA850 FXN act	GAA30 counter	FXN GAA850 conf
CCCCCCOc1ccc(/C(C)=N/NC2=NCCN2)cc1[N+](=O)[O-]	n	n	n	n	u	7.8	28	17
COCCn1c(C)cc(C(=O)COC(=O)c2ccc3ncsc3c2)c1C	n	n	n	u	n	7.8	93.3	32.2
NC(Cc1ccc(C(F)(F)F)cc1)c1csc(NC(=O)Nc2ccccc2Oc2ccccc2)n1 (stereo not drawn)	x	x	n	x	x	11.7	n	8.2
Nc1cc([N+](=O)[O-])cc2oc(-c3ccccc3)cc12	n	n	n	n	n	8.2	93.5	32.9
CC(C)(C)c1ccc(-c2nc(C#N)c(N3CCC(C(N)=O)CC3)o2)cc1	n	n	x	n	n	n	x	x
CC(=O)NC(c1ccccc1)c1cc([N+](=O)[O-])c2cccnc2c1O (stereo not drawn)	n	n	n	n	n	n	x	x
COc1ccc(NC(=O)C2(C)CCN2Cc2ccc(OC)c3ccccc23)cc1OC (stereo not drawn)	x	x	n	x	x	7.7	22	13
COc1ccc(C(C)(NC(C)=O)c2nc(-c3ccc(F)c(Cl)c3)cs2)cc1 (stereo not drawn)	x	x	n	x	x	n	x	x
O=C(Nc1ncnc2sc3c(c12)CCCCC3)c1ccco1	n	n	n	n	n	12	n	n
CC(C)(C)NC(=O)C1c2ccccc2OCC(=O)N1CC(F)(F)F (stereo not drawn)	x	x	n	x	x	x	x	x
Cc1ccc(C(=O)N[C@H](C(=O)OCc2cc(=O)n3c(n2)sc2ccccc23)C(C)C)cc1	n	n	n	n	n	n	x	x
CN(C)C(=O)CCc1ccc2c3c([nH]c2c1)[C@]1(CCc2ccccc2)[C@@H](C(=O)N2CCCCC2)C[C@H](CC(=O)NC(C)(C)C)C(=O)N1CC3	n	n	n	x	x	n	x	x
CCOC(=O)CNc1c(-c2ccc(OC)cc2)nc2ccc(Cl)cn12	n	n	x	n	n	8.0	92	25
CCOC(=O)c1cnc2cc(F)c(F)cc2c1N1CCN(C)CC1	n	n	n	n	n	n	x	x
CCC(=O)N/C(N)=N/c1nc2ccccc2o1	n	n	n	n	n	7.8	113	37
O=C(N/N=C/c1cc([N+](=O)[O-])ccc1O)C1CCCCC1	n	n	n	n	n	n	x	x
O=C(O)c1cnn(-c2nc(-c3ccc(Cl)c(Cl)c3)cs2)c1C(F)(F)F	n	n	n	n	n	8.1	60	32
Cc1nc2nc(-c3ccccc3)nn2c(C)c1Cl	n	n	n	n	n	n	x	x
CCC(C)Oc1cc(-c2ccnc(Nc3cccc(Cl)c3)n2)ccn1 (stereo not drawn)	n	n	n	n	n	22	40	82
Cc1cc(=O)oc2c(C)c(OC(C)C(=O)N3CC[C@@]4(O)CCCC[C@H]4C3)ccc12 (stereo partly drawn)	n	n	n	n	n	n	x	x
CCN1C(=O)[C@H]2[C@@H](c3ccc(C)cc3)N3C(=O)N(c4cccc(Br)c4)C(=O)[C@@]3(Cc3ccccc3)[C@H]2C1=O	n	n	n	n	n	n	x	x
CC1=C(C(=O)N2CCCCCC2)CC(CC(=O)NCCN2CCOCC2)C(=O)N1Cc1ccc(F)cc1 (stereo not drawn)	x	x	n	x	x	x	x	x
c1cncc(-c2nn3c(Cn4nnc5ccccc54)nnc3s2)c1	n	n	n	n	n	16	n	n
CC(=CC(=O)c1ccccc1)c1ccccc1	x	x	n	x	x	n	x	x
C=CCSC1=N/C(=C\c2ccc3c(c2)OCO3)C(=O)S1	n	n	n	n	n	n	x	x
SMILES	procasp3 activ	procasp7 counter	Neddylation inh	HIF activator	Calb FLC	GAA850 FXN act	GAA30 counter	FXN GAA850 conf
Nc1cc2c(cc1Cl)-c1ccc([N+](=O)[O-])cc1C2=NO	x	x	n	x	x	9.5	75	40
CCOC(=O)c1sc(Nc2nc3c(F)cccc3s2)cc1C	n	n	n	n	n	11	106	42
Cc1ccc(NC(=O)c2sc3ccccc3c2Cl)nc1	n	n	n	n	n	8.4	105	16
COc1cc(NC(=O)c2cc3ccccc3o2)c(OC)cc1Br	n	n	n	n	n	17	24	16
O=C(Nc1nnc(C2CCCCC2)s1)c1cccs1	n	n	n	n	n	7.8	95	27
C(=N\Nc1nc(-c2ccccc2)cs1)/c1cccnc1	n	n	n	n	n	n	x	x
Cc1c(C=Nc2ccc(S(=O)(=O)N(C)C)cc2)c(O)[nH]c(=O)c1C#N	n	n	n	n	n	n	x	x
O=c1cc(-c2ccccc2)oc2ccc(O)cc12	n	n	n	n	n	9.2	134	42
CC1C(=O)N(Cc2cn(CCC3OCCCO3)nn2)CCS(=O)(=O)N1Cc1ccc(-c2ccncc2)cc1 (stereo not drawn)	x	x	n	x	x	n	x	x
CCCCN1CC(N(C)CCN(C)C)CS1(=O)=O (stereo not drawn)	x	x	n	x	x	x	x	x
CC(C)(C)c1csc(N/N=C/c2cccnc2)n1	n	n	n	n	n	7.9	91	37
Cc1ccc(NC(=O)NC(=S)NC(=O)c2ccccc2)cc1	n	n	n	n	n	8.2	56	24
CC(=O)c1sc(Nc2ccccc2)nc1C	x	x	n	x	x	x	x	x
O=C(O)c1sccc1S(=O)(=O)N1CCOCC1	n	n	n	x	x	n	x	x
